Assay results: ChEMBL document CHEMBL3243995, “Synthesis of phenolic group containing analogues of porcine secretin and their immunological properties” (J Med Chem, 1977)
Where a SMILES comes first, the peptide text is derived from it. The star is where a group is joined. Desaminotyrosyl = O=C(CCc1ccc(O)cc1)*

Legend:
[1] = system: Canis familiaris; experiment: Induction of pancreatic juice secretion in iv dosed anesthetized dog relative to natural porcine secretin; format: functional, Canis lupus familiaris
Outline: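 Anesthetized dogs received the synthetic peptides by intravenous injection. The volume of pancreatic juice secreted was compared with that produced by pure natural porcine secretin. Responses were evaluated in four-point assays.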

[2] = Retardation factor of the compound using 1-BuOH-AcOH-H2O at ratio of 4:1:5 as solvent system by thin layer chromatography; format: physicochemical
Outline: (§1)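 Thin-layer chromatography spots were detected with Sakaguchi, Pauly, chlorine-tolidine and ninhydrin reagents.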

[3] = Retardation factor of the compound using 1-BuOH-pyridine-AcOH-H2O at ratio of 30:20:6:24 as solvent system by thin layer chromatography; format: physicochemical; outline: as §1

Rf [2] | Rf [3] | Compound | Activity [1] [%]
0.2 | 0.58 | CC(C)C[C@H](NC(=O)CNC(=O)[C@H](CCC(N)=O)NC(=O)[C@H](CC(C)C)NC(=O)[C@H](CC(C)C)NC(=O)[C@H](CCCNC(=N)N)NC(=O)[C@H](CCC(N)=O)NC(=O)[C@H](CC(C)C)NC(=O)[C@H](CCCNC(=N)N)NC(=O)[C@H](C)NC(=O)[C@H](CO)NC(=O)[C@H](CC(=O)O)NC(=O)[C@H](CCCNC(=N)N)NC(=O)[C@H](CC(C)C)NC(=O)[C@H](CCCNC(=N)N)NC(=O)[C@H](CO)NC(=O)[C@H](CC(C)C)NC(=O)[C@H](CCC(=O)O)NC(=O)[C@H](CO)NC(=O)[C@@H](NC(=O)[C@H](Cc1ccccc1)NC(=O)[C@@H](NC(=O)CNC(=O)[C@H](CC(=O)O)NC(=O)[C@H](CO)NC(=O)[C@H](Cc1cnc[nH]1)NC(=O)CCc1ccc(O)cc1)[C@@H](C)O)[C@@H](C)O)C(=O)N[C@H](C(N)=O)C(C)C (Desaminotyrosyl-HSDGTFTSELSRLRDSARLQRLLQGLV-NH2) | 4.1
0.18 | 0.52 | H-YHSDGTFTSELSRLRDSARLQRLLQGLV-NH2 | 25.6
0.2 | 0.56 | H-YSDGTFTSELSRLRDSARLQRLLQGLV-NH2 | 4.3

The next lines start with the compound.

Compound | Rf [2] | Rf [3] | Activity [1] [%]
H-HSDGTFTSELSRLRDSARLQRLLQGLV-NH2 [listing 1 of 2 here] | 0.19 | 0.58 | 
H-HSDGTFTSELSRLRDSARLQRLLQGLV-NH2 [listing 2 of 2 here] |  |  | 107.5
H-HSDGTYTSELSRLRDSARLQRLLQGLV-NH2 | 0.18 | 0.56 | 1.3
